Consider 3 molecules from ChEMBL document CHEMBL1122401, “Synthesis and pharmacological activity of 6-[(E)-2-(2,6,6-trimethyl-1-cyclohexen-1-yl)ethen-1-yl]- and 6-(1,2,3,4-tetrahydro-1,1,4,4-tetramethyl-6-naphthyl)-2-naphthalenecarboxylic acids” (1983).

For assay [1], the system named is Cricetinae gen. sp. Nature of the assay: Reversal of keratinization process in hamster tracheal organ culture at concentration of 10e-8 M expressed as percent of active cultures out of 7 cultures. The format is functional, Trachea.
Assay [2] relates to Cricetinae gen. sp. Nature of the assay: Reversal of keratinization process in hamster tracheal organ culture at concentration of 10e-10 M expressed as percent of active cultures out of 13 cultures. In kind it is functional, Trachea.
For assay [3], the system named is Cricetinae gen. sp. Nature of the assay: Reversal of keratinization process in hamster tracheal organ culture at concentration of 10e-11 M expressed as percent of active cultures out of 5 cultures. The format is functional, Trachea.
Assay [4] has as its system Cricetinae gen. sp. Nature of the assay: Reversal of keratinization process in hamster tracheal organ culture at concentration of 10e-9 M expressed as percent of active cultures out of 12 cultures. In kind it is functional, Trachea.
For assay [5], the target named is T1, Ornithine decarboxylase (Mus musculus) (UniProt P00860).
T1 sequence (whole entry): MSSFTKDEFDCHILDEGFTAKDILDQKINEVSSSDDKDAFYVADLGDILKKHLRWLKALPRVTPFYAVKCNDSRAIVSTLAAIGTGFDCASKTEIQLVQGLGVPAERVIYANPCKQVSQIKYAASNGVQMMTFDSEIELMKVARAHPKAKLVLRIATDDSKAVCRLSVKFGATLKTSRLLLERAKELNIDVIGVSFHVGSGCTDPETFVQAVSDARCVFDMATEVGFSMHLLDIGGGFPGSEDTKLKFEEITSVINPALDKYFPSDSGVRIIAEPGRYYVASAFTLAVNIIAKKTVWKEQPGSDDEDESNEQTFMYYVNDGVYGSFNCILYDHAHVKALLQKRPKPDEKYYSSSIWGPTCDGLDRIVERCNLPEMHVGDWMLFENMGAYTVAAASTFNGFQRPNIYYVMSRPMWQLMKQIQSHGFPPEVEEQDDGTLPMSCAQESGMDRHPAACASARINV
Nature of the assay: Percent inhibition of induction of ODC(ornithine decarboxylase) by TPA in mouse skin at a dose of 1.7 nmol. Summed up: (§1)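 ODC induction by the tumour-promoting phorbol ester TPA, measured in mouse dorsal epidermis. Retinoid was tested at 1.7 or 17 nmol dose levels. Activity is expressed as a percentage of that of retinoic acid at the same dose.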

In assay [6] the target is T1, Ornithine decarboxylase (Mus musculus). In words: Percent inhibition of induction of ODC(ornithine decarboxylase) by TPA in mouse skin at a dose of 17.0 nmol. Summed up:
as §1

The nature of assay [7]: Relative activity as reciprocal of the ratio of ED50 (retinoid) / ED50 (retinoic acid) when control was 6 x 10e-12. The format is functional.
For assay [8], the system named is Cricetinae gen. sp. In words: Reversal of keratinization process in hamster tracheal organ culture at concentration of 10e-12 M expressed as percent of active cultures out of 15 cultures. In kind it is functional, Trachea.
The subject of assay [9] is Cricetinae gen. sp. In words: Reversal of keratinization process in hamster tracheal organ culture at concentration of 10e-10 M expressed as percent of active cultures out of 22 cultures. In kind it is functional, Trachea.
For assay [10], the system named is Cricetinae gen. sp. Nature of the assay: Reversal of keratinization process in hamster tracheal organ culture at concentration of 10e-9 M expressed as percent of active cultures out of 7 cultures. In kind it is functional, Trachea.
Assay [11] can be described thus: Relative activity as reciprocal of the ratio of ED50 (retinoid) / ED50 (retinoic acid) when control was 7 x 10e-12. The format is functional.
The subject of assay [12] is Cricetinae gen. sp. Nature of the assay: Reversal of keratinization process in hamster tracheal organ culture at concentration of 10e-11 M expressed as percent of active cultures out of 22 cultures. In kind it is functional, Trachea.
The nature of assay [13]: Relative activity as reciprocal of the ratio of ED50 (retinoid) / ED50 (retinoic acid) when control was 3 x 10e-11. The format is functional.

The inhibition is the share of the control response that was lost under treatment. For `CC1=C(/C=C/c2ccc3cc(C(=O)O)ccc3c2)C(C)(C)CCC1`, the Active culture with Cricetinae gen. sp. [1] was found to be 100%; with Cricetinae gen. sp. [2], 46%; in the assay with Cricetinae gen. sp. [3], 20%; in the assay with Cricetinae gen. sp. [4], 92%. Also, the inhibition is 30% in assay [5] and 48% in [6]. Besides, the Ratio in [7] was found to be 0.4.

On to `CC1(C)CCC(C)(C)c2cc(-c3ccc4cc(C(=O)O)ccc4c3)ccc21`, for which the Active culture turned out to be 27% with Cricetinae gen. sp. [8], 95% in the assay on Cricetinae gen. sp. [9], 100% in the assay on Cricetinae gen. sp. [10] and 77% with Cricetinae gen. sp. [12]. The inhibition in assay [5] is 56%; in assay [6], 80%. In addition, the Ratio in assay [11] was greater than 10.

Turning to `CC1=C(/C=C/C(C)=C/c2ccc(C(=O)O)cc2)C(C)(C)CCC1`, the Ratio in assay [13] was found to be 1.
